According to ChEMBL document CHEMBL1128454, “Cyclization-activated prodrugs: N-(substituted 2-hydroxyphenyl and 2-hydroxypropyl)carbamates based on ring-opened derivatives of active benzoxazolones and oxazolidinones as mutual prodrugs of acetaminophen” (J Med Chem, 1995):

Key:
[1] = Compound was evaluated for pKa; assay type: physicochemical
Method in brief: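 Apparent kinetic pKa obtained by fitting the pH-rate profile (log kobsd vs pH, UV-monitored hydrolysis in NaOH and carbonate, borax, Tris or phosphate buffers) to a rate law combining the pH-independent constant with the acid dissociation constant of the prodrug hydroxyl.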

[2] = Compound was evaluated for its rate constant (Kp) which are average values of Kobs measured in the pH range 10-11 at 25 degree C (micro = 0.5 M ).; assay type: ADME
Method in brief: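 Spectrophotometric hydrolysis in aqueous NaOH or carbonate/borax buffers, 25 °C, ionic strength 0.5 M. kp is the average of kobsd values measured over pH 10-11 (the pH-independent plateau). kobsd came from first-order ln(OD) vs time plots. Error in each rate constant about ±3%.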

[3] = its bimolecular rate constant (KOH) at 25 degree C (m = 0.5); assay type: ADME
Method in brief: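 Hydrolysis followed by UV spectrophotometry in aqueous NaOH or buffer (carbonate, borax, Tris, phosphate) at 25 °C, ionic strength 0.5 M. Second-order constant kOH taken from the linear plot of kobsd vs [OH-] over the pH-dependent region. kobsd came from ln(OD) vs time plots. pH in the cell was read before and after reaction.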

[4] = its hydrolysis half life in rat plasma (pH 7.4); assay type: ADME, organism-based
Method in brief: (§1)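 Prodrug in acetonitrile or dioxane added to 0.05 M phosphate buffer pH 7.40 containing 80% human or rat plasma, about 0.04 mg/mL initial, at 37 or 25 °C. Aliquots quenched and deproteinized with 0.05 M methanolic HCl, centrifuged, then analysed by reversed-phase HPLC with diode-array detection. First-order constants from ln plots of drug or prodrug concentration vs time.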

[5] = its hydrolysis half life in phosphate buffer (pH 7.4); assay type: ADME
Method in brief: (§2)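 Prodrug hydrolysed in pH 7.40 phosphate buffer at 37 °C (some runs at 25 °C) and monitored by UV spectrophotometry until product formation, about 10 half-lives. First-order kobsd from ln(OD) vs time, with pH checked before and after. Half-life taken as 0.693/kobsd.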

[6] = its hydrolysis half life in human plasma (pH 7.4); assay type: ADME, organism-based; method in brief: as §1
[7] = Compound was evaluated for its hydrolysis half life obtained from the relation Kobs was measured in a pH 7.4 phosphate buffer at 37 degree C (micro = 0.5 M ).; assay type: ADME; details: for half-life: phosphate buffer; method in brief: as §2

| pKa [1] | Kp [2] [s⁻¹] | half-life [7] [min] | Structure (SMILES) | further results |
| --- | --- | --- | --- | --- |
| 14.3 | 2.75e-06 |  | O=C(Nc1cc(Cl)ccc1O)OCCCl |  |
|  |  |  | COc1ccc(Cl)cc1NC(=O)Oc1ccc(NC(C)=O)cc1 | KOH [3]: 510 M⁻¹ s⁻¹ |
| 9.49 | 0.205 | 0.118 | CC(=O)Nc1ccc(OC(=O)Nc2cc(Cl)ccc2O)cc1 | half-life [4]: 0.833 min; half-life [5]: 0.118 min; half-life [6]: 1.1 min |
|  |  |  | COc1ccccc1OCC(O)CNC(=O)Oc1ccc(NC(C)=O)cc1 (configuration not stated) | half-life ([4]; read-out: T1/2): 58 min; half-life [5]: 371 min; KOH [3]: 10.5 M⁻¹ s⁻¹; half-life ([6]; read-out: T1/2): 59 min |
| 10 | 0.169 | 0.2 | O=C(Nc1cc(Cl)ccc1O)Oc1ccccc1 |  |
| 10.4 | 0.0806 | 0.383 | Cl.Nc1ccc(OC(=O)Nc2cc(Cl)ccc2O)cc1 |  |
|  |  |  | COc1ccccc1OCC(CNC(=O)Oc1ccc(NC(C)=O)cc1)OC (configuration not stated) | half-life ([4]; read-out: T1/2): 153 min; half-life [5]: 502 min; half-life ([6]; read-out: T1/2): 134 min |
|  |  |  | CC(=O)Nc1ccc(OC(=O)NCC(O)COc2cc(C)cc(C)c2)cc1 (configuration not stated) | half-life ([4]; read-out: T1/2): 62 min; half-life [5]: 416 min; half-life ([6]; read-out: T1/2): 45 min |
| 16 | 8.63e-07 | 418000 | CCOC(=O)Nc1cc(Cl)ccc1O |  |
| 10.2 | 0.0976 | 0.37 | COc1ccc(OC(=O)Nc2cc(Cl)ccc2O)cc1 |  |
|  |  |  | CNC(=O)Oc1ccc(NC(C)=O)cc1 | KOH [3]: 11.5 M⁻¹ s⁻¹ |
| 13.6 | 0.00025 |  | C#CCOC(=O)Nc1cc(Cl)ccc1O | T1/2 ([7]; buffer): 108 min |
| 8.97 | 0.7 | 0.0518 | O=C(Nc1cc(Cl)ccc1O)Oc1cccc(C(F)(F)F)c1 |  |
| 9.02 | 0.503 | 0.0634 | O=C(Nc1cc(Cl)ccc1O)Oc1cccc(Cl)c1 |  |
| 9.49 | 0.0221 | 0.233 | CC(=O)Nc1ccc(OC(=O)Nc2cc(C(=O)c3ccccc3)ccc2O)cc1 | half-life ([4]; read-out: T1/2): 2.9 min; half-life [5]: 0.233 min; half-life ([6]; read-out: T1/2): 10.2 min |
| 14.2 | 5.93e-06 |  | CC#CCOC(=O)Nc1cc(Cl)ccc1O |  |
| 9.38 | 0.279 | 0.125 | CC(=O)Nc1cccc(OC(=O)Nc2cc(Cl)ccc2O)c1 |  |
| 15.5 | 1.05e-06 | 105000 | COC(=O)Nc1cc(Cl)ccc1O |  |
| 9.8 | 0.184 | 0.187 | CC(C)(C)OC(=O)Nc1ccc(OC(=O)Nc2cc(Cl)ccc2O)cc1 |  |
| 9.49 | 0.119 | 0.0965 | CC(=O)Nc1ccc(OC(=O)Nc2ccc(C(=O)c3ccccc3)cc2O)cc1 | half-life [4]: 0.233 min; half-life [5]: 0.097 min; half-life [6]: 1 min |
| 12.4 | 0.014 | 2.58 | O=C(Nc1cc(Cl)ccc1O)OCC(F)(F)F |  |
| 13.2 | 0.000806 | 42.5 | O=C(Nc1cc(Cl)ccc1O)OCC(Cl)Cl | half-life ([4]; read-out: T1/2): 53.8 min; half-life ([6]; read-out: T1/2): 105 min |

| Structure (SMILES) | pKa [1] | Kp [2] [s⁻¹] | half-life [7] [min] | further results |
| --- | --- | --- | --- | --- |
| O=C(Nc1cc(Cl)ccc1O)OCC(Cl)(Cl)Cl | 12.7 | 1.14 | 276000 | half-life ([4]; read-out: T1/2): 7.5 min; half-life ([6]; read-out: T1/2): 10.1 min |
